Consider one molecule from ChEMBL document CHEMBL3352269, “Discovery of 2-Pyridylpyrimidines as the First Orally Bioavailable GPR39 Agonists” (ACS Med Chem Lett, 2014).

Data set [1] in a line: Hepatic clearance in rat liver microsomes. The class given is ADME. An outline of the steps: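 Predicted hepatic clearance calculated from intrinsic clearance in rat liver microsomes.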
(Microsomes from liver hold many membrane-bound enzymes, among them those of drug oxidation.)

Data set [2] concerns the target T1, G-protein coupled receptor 39 (Homo sapiens, UniProt O43194).
T1 sequence (O43194 whole entry): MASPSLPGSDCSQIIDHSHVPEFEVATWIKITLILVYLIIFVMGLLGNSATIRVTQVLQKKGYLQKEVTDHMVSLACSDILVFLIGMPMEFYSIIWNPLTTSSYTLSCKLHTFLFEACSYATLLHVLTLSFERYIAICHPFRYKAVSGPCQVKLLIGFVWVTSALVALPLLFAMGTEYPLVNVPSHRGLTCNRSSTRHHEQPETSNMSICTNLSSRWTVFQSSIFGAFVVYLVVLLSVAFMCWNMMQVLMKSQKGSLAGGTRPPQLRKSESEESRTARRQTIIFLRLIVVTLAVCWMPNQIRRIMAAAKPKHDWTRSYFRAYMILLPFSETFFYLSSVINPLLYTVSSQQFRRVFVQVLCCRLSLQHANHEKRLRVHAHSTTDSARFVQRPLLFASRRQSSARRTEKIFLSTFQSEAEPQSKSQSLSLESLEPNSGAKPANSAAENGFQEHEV
The data set can be described thus: Agonist activity at human GPR39 by IP1 assay. It is filed as functional. An outline of the steps: (§1)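 Gαq signalling read as inositol-1-phosphate (IP1) accumulation in HEK293 cells overexpressing human, mouse or rat GPR39. EC50 taken from an 11-point dose–response curve run in triplicate. Replicates range from 1 to 4, with standard deviation where available.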

Data set [3] concerns the target T2, Protein Gpr39 (Rattus norvegicus, UniProt A6QR73).
T2 sequence (A6QR73 whole entry): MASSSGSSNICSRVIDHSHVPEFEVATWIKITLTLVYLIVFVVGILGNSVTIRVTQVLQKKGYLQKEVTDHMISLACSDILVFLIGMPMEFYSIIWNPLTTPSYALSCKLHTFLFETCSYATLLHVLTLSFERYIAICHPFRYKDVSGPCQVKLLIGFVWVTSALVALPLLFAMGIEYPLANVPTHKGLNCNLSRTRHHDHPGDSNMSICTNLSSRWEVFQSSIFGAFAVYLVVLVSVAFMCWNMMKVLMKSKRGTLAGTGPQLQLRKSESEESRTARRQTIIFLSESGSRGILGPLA
The data set can be described thus: Agonist activity at rat GPR39 by IP1 assay. It is filed as functional. The procedure, abridged:
as §1

Data set [4] addresses T1, G-protein coupled receptor 39. The data set can be described thus: Agonist activity at human GPR39 expressed in HEK293 cells by IP1 assay. It is filed as functional, cell-based. An outline of the steps: as §1
Data set [5] addresses T2, Protein Gpr39. The data set can be described thus: Agonist activity at rat GPR39 expressed in HEK293 cells by IP1 assay. The class given is functional, cell-based. An outline of the steps: as §1
Data set [6] has as its target T1, G-protein coupled receptor 39. The data set can be described thus: Agonist activity at human GPR39 expressed in HEK293 cells by cAMP assay. The class given is functional, cell-based. The procedure, abridged: (§2)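 cAMP accumulation (Gαs signalling) in HEK293 cells overexpressing human GPR39. Dose–response curve run in triplicate, 1–16 replicates. EC50 derived from the curve. Percent efficacy is expressed relative to the cAMP response to 25 μM forskolin.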
(Changes in cAMP serve as a functional read-out for many G protein-coupled receptors.)

The target of data set [7] is T3, G-protein coupled receptor 39 (Homo sapiens) (UniProt O43194).
T3 sequence (whole entry): T1 sequence (O43194 whole entry)
The data set can be described thus: Agonist activity at human GPR39 expressed in HEK293 cells by cAMP assay relative to forskolin. It is filed as functional, cell-based. An outline of the steps:
as §2

Data set [8] in a line: Induction of GLP1 secretion in mouse STC1 cells incubated for 2 hrs by fluorescent bead based ELISA method. The class given is functional, cell-based. The note with it: STC-1, 2 h. An outline of the steps:
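Mouse enteroendocrine STC-1 cells, which express endogenous GPR39, were assayed for GLP-1 secretion over a dose–response run in triplicate. Maximal activity is expressed as fold increase in GLP-1 over the DMSO control.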
(ELISA stands for enzyme-linked immunosorbent assay.)

The nature of data set [9]: Protection against cytokine-induced cell death in rat INS-1E cells assessed as caspase 3/7 activity. The class given is functional, cell-based. The procedure, abridged: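 Rat insulinoma INS-1E cells (beta-cell phenotype) were treated with cytokines to induce cell death. Caspase 3/7 activity was the read-out. Dose–response run in triplicate.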
Data set [10] can be described thus: Protein binding in rat plasma. The class given is ADME, cell-free. The note with it: read-out: PPB (converted).
A short description of data set [11]: Protein binding in mouse plasma. The class given is ADME, cell-free. The note with it: read-out: PPB (converted).
Data set [12] deals with Growth hormone secretagogue receptor type 1 (Homo sapiens, UniProt Q92847). The data set can be described thus: Binding affinity to human ghrelin receptor.
For data set [13], the target named is Neurotensin receptor type 1 (Homo sapiens, UniProt P30989). The data set can be described thus: Binding affinity to human neurotensin 1 receptor.
The nature of data set [14]: Cmax in C57BL/6 mouse at 10 mg/kg, po administered as single dose after 1 to 1.5 hrs by LC/MS/MS method. The class given is ADME, organism-based. On the set-up: dose 10 mg/kg, route oral. Particulars: in vivo.
Data set [15] can be described thus: Cmax in C57BL/6 mouse at 30 mg/kg, po administered as single dose after 1 to 1.5 hrs by LC/MS/MS method. It is filed as ADME, organism-based. On the set-up: dose 30 mg/kg, route oral. The note with it: in vivo.
The nature of data set [16]: Cmax in C57BL/6 mouse at 100 mg/kg, po administered as single dose after 1 to 1.5 hrs by LC/MS/MS method. It is filed as ADME, organism-based. The arrangement: dose 100 mg/kg, route oral. The note with it: in vivo.
A short description of data set [17]: Half life in C57BL/6 mouse at 10 mg/kg, po administered as single dose by LC/MS/MS method. The class given is ADME, organism-based. The arrangement: dose 10 mg/kg, route oral. Particulars: in vivo. An outline of the steps:
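Male C57BL/6 mice, separate study with a single 10 mg/kg dose. Half-life calculated from the plasma concentration profile.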

The test system of the next data set is Mus musculus. The data set can be described thus: Increase in GLP1 level in C57BL/6 mouse at 30 mg/kg, po concurrently dosed with 3 mg/kg, po DPP4 inhibitor PKF275-055 followed by glucose challenge after 1 hr post drug dose. It is filed as functional. An outline of the steps:
(§3)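 Male C57BL/6 mice were dosed orally with compound together with a DPP-IV inhibitor. After 1 h they were challenged with oral glucose at 3 g/kg. Active GLP-1 and plasma exposure were measured 30 min later. One-way ANOVA with Dunnett's post-test against the vehicle group.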

Data set [18] is described as follows: Plasma concentration in C57BL/6 mouse at 30 mg/kg, po concurrently dosed with 3 mg/kg, po DPP4 inhibitor PKF275-055 followed by glucose challenge after 1 hr post drug dose. The class given is ADME, organism-based. An outline of the steps:
as §3

Sequence of Neurotensin receptor type 1 (P30989 whole entry): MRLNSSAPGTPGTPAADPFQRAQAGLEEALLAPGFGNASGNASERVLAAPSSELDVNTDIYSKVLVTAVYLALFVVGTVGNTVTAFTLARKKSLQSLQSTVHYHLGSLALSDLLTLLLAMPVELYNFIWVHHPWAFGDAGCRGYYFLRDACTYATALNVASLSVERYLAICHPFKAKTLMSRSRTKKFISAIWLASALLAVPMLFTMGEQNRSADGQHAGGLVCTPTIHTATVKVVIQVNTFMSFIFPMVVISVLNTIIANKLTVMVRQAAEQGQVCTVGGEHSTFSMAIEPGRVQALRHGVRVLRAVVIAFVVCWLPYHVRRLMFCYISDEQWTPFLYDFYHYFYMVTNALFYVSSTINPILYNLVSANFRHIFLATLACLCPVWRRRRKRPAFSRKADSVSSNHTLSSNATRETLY
Sequence of Growth hormone secretagogue receptor type 1 (Q92847 whole entry): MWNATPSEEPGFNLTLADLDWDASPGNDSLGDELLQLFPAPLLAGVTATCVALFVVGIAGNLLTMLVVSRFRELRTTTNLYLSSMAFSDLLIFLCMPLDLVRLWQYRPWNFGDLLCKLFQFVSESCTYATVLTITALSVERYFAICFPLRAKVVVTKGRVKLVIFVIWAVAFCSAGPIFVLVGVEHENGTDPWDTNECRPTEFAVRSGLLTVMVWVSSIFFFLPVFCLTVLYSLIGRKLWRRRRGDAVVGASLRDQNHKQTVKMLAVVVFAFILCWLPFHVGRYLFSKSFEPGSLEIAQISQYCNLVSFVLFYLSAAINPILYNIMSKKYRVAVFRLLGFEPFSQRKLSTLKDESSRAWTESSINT

For the molecule `CNc1nc(NCc2ccc(NS(C)(=O)=O)cc2Cl)cc(-c2ccccn2)n1`, the CLhep predicted in data set [1] was 41.3 mL/min/kg. Moreover, the EC50 (in general, the concentration that produces a half-maximal response) in data set [2] came out at 0.0008 µM; on Protein Gpr39 [3], 0.0004 µM; in data set [4], 0.0008 µM; on Protein Gpr39 [5] it was 0.0004 µM; in data set [6] it was 0.06 µM; in [8], 0.06 µM. Also, the EC50 in data set [9] is 0.02 µM. For the same molecule, in data set [7], the Efficacy was found to be 64%. Also, the figures for the fraction unbound in [10] and in [11] were 0.007 and 0.009, respectively. In addition, the 50% inhibitory concentration (IC50) in [12] and in [13] was more than 30 µM each time. For the same molecule, the results for the Cmax in data set [14], in data set [15] and in data set [16] were 1.4 µM, 6.1 µM and 25.3 µM, respectively. The half-life (in general, how long it takes for the measured level to halve) in data set [17] is 7 h. Also, the “fold change (FC)” value in the data set with Mus musculus turned out to be 6. The molecule further displayed a concentration at 1 h in data set [18] of 1.6 µM.
